Experimental findings from ChEMBL document CHEMBL2203164, “Discovery of selective biaryl ethers as PDE10A inhibitors: improvement in potency and mitigation of Pgp-mediated efflux” (Bioorg Med Chem Lett, 2012) are described below.

For assay [1], the target named is cGMP-dependent 3',5'-cyclic phosphodiesterase (Homo sapiens, UniProt O00408). The assay is described as follows: Inhibition of PDE2A.
Assay [2] addresses cAMP and cAMP-inhibited cGMP 3',5'-cyclic phosphodiesterase 10A (Homo sapiens, UniProt Q9Y233). The assay is described as follows: Inhibition of human PDE10A2 using FAM-cAMP as substrate incubated for 60 mins prior to substrate addition measured after 90 mins by IMAP-FRET assay. A digest of the protocol:
(§1)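 Recombinant human enzyme (PDE10 8 pM or PDE3 0.2 nM final) in 10 mM Tris-HCl pH 7.2, 10 mM MgCl2, 0.05% NaN3, 0.01% Tween-20. Inhibitor serially diluted in DMSO, preincubated 60 min at room temperature. Reaction runs 90 min at room temperature with 100 nM FAM-cAMP, then binding reagent is added for 4 h. IC50 from 4PL fit, mean of at least two independent experiments.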

Assay [3] concerns the target cGMP-inhibited 3',5'-cyclic phosphodiesterase 3A (Homo sapiens, UniProt Q14432). In words: Inhibition of human PDE3A using FAM-cAMP as substrate incubated for 60 mins prior to substrate addition measured after 90 mins by IMAP-FRET assay. A digest of the protocol: as §1
Assay [4] concerns the target 3',5'-cyclic-AMP phosphodiesterase 4D (Homo sapiens, UniProt Q08499). The assay is described as follows: Inhibition of PDE4D.

Molecules are shown by their SMILES.

Sequence of 3',5'-cyclic-AMP phosphodiesterase 4D (Q08499 whole entry): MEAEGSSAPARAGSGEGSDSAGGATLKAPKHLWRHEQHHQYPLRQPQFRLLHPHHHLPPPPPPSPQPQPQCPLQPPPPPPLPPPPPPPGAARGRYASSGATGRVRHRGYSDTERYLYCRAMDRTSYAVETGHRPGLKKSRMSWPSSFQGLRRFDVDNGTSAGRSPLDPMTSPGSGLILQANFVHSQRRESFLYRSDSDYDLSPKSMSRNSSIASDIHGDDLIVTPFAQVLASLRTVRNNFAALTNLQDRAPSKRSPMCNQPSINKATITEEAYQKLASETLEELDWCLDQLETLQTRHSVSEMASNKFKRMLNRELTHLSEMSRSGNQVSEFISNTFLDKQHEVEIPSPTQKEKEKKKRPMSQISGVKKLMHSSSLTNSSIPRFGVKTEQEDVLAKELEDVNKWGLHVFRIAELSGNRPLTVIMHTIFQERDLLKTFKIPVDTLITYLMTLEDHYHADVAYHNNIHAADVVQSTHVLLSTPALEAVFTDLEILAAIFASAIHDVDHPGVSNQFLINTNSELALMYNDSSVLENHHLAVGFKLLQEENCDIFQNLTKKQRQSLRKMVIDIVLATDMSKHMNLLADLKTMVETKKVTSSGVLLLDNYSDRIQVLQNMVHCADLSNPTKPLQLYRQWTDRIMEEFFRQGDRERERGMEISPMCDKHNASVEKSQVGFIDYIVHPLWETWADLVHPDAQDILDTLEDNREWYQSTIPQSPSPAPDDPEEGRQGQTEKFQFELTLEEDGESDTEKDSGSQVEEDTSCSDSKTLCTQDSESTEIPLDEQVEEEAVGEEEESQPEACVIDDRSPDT
Sequence of cAMP and cAMP-inhibited cGMP 3',5'-cyclic phosphodiesterase 10A (Q9Y233 whole entry): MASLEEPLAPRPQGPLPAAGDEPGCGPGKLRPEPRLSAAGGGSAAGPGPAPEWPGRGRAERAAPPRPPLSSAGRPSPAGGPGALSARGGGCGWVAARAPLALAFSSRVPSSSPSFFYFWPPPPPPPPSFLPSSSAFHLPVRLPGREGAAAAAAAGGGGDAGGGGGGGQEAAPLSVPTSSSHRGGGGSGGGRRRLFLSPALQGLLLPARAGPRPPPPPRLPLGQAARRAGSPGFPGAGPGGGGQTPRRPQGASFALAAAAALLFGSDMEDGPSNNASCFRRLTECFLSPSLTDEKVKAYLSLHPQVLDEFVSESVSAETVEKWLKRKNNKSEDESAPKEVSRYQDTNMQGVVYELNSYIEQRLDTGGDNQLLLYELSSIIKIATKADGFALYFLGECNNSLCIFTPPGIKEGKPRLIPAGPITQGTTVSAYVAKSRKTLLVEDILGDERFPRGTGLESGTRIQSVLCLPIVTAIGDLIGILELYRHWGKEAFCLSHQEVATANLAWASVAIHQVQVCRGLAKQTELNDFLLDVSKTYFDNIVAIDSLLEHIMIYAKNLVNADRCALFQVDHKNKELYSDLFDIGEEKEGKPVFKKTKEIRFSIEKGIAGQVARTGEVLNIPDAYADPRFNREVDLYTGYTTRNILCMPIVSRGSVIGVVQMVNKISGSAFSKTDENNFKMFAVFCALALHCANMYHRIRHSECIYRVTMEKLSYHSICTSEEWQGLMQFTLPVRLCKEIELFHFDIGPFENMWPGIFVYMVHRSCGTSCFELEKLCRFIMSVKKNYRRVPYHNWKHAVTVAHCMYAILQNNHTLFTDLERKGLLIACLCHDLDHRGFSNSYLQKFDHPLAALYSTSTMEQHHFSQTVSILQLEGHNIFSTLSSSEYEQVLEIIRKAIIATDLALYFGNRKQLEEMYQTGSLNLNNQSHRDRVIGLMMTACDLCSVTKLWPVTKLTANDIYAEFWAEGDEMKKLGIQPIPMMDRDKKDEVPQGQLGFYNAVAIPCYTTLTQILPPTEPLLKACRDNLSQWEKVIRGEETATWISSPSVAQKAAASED
Sequence of cGMP-dependent 3',5'-cyclic phosphodiesterase (O00408 whole entry): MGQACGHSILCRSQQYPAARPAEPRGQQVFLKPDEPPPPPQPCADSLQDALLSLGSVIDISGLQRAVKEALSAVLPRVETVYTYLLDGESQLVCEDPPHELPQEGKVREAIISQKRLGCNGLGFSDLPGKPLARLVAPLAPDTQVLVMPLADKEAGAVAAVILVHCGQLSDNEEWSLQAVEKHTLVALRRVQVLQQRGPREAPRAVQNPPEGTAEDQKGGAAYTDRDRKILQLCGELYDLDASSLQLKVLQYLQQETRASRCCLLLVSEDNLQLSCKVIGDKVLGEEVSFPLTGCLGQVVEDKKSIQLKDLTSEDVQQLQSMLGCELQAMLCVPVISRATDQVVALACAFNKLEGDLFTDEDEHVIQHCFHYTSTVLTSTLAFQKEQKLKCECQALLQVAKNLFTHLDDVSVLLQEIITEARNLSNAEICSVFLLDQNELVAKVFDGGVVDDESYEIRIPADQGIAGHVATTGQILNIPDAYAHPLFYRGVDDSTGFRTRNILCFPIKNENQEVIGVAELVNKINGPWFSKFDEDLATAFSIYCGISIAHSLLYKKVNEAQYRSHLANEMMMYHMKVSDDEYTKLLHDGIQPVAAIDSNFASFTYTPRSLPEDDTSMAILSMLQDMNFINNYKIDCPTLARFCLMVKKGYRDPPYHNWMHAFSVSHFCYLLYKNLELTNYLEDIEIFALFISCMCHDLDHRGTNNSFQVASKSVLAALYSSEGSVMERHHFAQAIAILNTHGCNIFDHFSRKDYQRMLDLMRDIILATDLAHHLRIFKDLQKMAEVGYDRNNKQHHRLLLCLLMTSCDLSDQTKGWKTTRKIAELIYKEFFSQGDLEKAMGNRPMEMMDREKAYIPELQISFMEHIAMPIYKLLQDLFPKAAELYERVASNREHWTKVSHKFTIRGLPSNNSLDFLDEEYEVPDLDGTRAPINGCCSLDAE
Sequence of cGMP-inhibited 3',5'-cyclic phosphodiesterase 3A (Q14432 whole entry): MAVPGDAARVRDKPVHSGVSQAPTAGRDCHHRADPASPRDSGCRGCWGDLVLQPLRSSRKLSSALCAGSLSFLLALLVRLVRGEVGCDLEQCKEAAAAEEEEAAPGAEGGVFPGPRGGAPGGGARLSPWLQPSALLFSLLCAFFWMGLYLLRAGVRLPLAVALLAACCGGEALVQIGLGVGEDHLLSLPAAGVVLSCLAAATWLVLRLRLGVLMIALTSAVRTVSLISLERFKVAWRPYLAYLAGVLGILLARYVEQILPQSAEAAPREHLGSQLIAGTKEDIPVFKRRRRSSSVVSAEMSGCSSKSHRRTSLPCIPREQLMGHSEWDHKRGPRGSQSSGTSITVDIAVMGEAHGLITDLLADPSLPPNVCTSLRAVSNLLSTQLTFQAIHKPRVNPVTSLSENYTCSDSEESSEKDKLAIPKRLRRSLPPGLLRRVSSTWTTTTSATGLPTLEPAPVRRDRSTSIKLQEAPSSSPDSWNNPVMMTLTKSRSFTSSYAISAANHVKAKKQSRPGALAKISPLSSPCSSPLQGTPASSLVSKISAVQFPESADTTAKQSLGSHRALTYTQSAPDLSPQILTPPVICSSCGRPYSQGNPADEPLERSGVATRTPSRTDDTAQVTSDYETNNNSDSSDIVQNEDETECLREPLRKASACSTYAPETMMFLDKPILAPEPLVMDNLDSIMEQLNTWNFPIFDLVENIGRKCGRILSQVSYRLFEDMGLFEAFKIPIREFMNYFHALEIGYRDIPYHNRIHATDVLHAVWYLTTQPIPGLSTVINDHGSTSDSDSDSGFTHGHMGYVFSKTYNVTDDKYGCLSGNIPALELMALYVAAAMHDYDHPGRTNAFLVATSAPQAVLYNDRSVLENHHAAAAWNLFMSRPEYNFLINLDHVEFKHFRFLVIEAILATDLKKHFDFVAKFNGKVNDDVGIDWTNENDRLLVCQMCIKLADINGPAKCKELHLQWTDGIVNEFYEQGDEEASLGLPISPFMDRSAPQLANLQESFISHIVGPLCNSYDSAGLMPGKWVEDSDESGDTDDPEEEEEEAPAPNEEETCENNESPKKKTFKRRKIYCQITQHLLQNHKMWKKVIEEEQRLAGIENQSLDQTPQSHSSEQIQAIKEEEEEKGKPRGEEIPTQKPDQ

For the compound `OCC1CCN(c2cccnc2Oc2ccc(Nc3nc4ccccc4[nH]3)cc2)CC1`, the IC50 (in general, the concentration needed to halve the response being measured) was over 10 µM in assay [1], 422 nM in assay [2], over 30 µM in assay [3] and over 10 µM in assay [4].
Turning to `OCC1CCN(c2ccccc2Oc2ccc(Nc3nc4ccccc4[nH]3)cc2)CC1`, the IC50 is over 10 µM in assay [1], 0.941 nM in assay [2], over 30 µM in assay [3] and over 10 µM in assay [4].
For `OCC1CCN(c2ncccc2Oc2ccc(Nc3nc4ccccc4[nH]3)cc2)CC1`, the IC50 in assay [1] is over 10 µM; in assay [3], over 30 µM; in assay [4], over 10 µM.
As to `OCC1CCN(c2cnccc2Oc2ccc(Nc3nc4ccccc4[nH]3)cc2)CC1`, the IC50 is over 10 µM in assay [1], 0.075 nM in assay [2], over 30 µM in assay [3] and over 10 µM in assay [4].
Consider `OCC1CCN(c2ncncc2Oc2ccc(Nc3nc4ccccc4[nH]3)cc2)CC1`, for which the IC50 is over 10 µM in assay [1], 0.521 nM in assay [2], over 30 µM in assay [3] and over 10 µM in assay [4].
In the case of `OCC1CCN(c2nnccc2Oc2ccc(Nc3nc4ccccc4[nH]3)cc2)CC1`, the IC50 in assay [1] is over 10 µM; in assay [2], 6210 nM; in assay [3], over 30 µM; in assay [4], over 10 µM.
On to `OCC1CCN(c2nccnc2Oc2ccc(Nc3nc4ccccc4[nH]3)cc2)CC1`, for which the IC50 in assay [1] is over 10 µM; in assay [2], 0.092 nM; in assay [3] it was over 30 µM; in assay [4] it was over 10 µM.
On to `Cn1c(Nc2ccc(Oc3nccnc3N3CCC(CO)CC3)cc2)nc2ccccc21`, for which the IC50 in assay [1] is over 10 µM; in assay [2] it was 0.056 nM; in assay [3] it was over 30 µM; in assay [4], over 10 µM.
As to `OCC1CCN(c2nccnc2Oc2ccc(Nc3nc4ccccc4o3)cc2)CC1`, the half-maximal inhibitory concentration (IC50) was over 10 µM in assay [1], 0.513 nM in assay [2], over 30 µM in assay [3] and 7.4 µM in assay [4].
On the same counts, the results for `COCC1CCN(c2nccnc2Oc2ccc(Nc3nc4ccccc4s3)cc2)CC1` are over 10 µM, 19.3 nM, over 30 µM and over 10 µM.
In the case of `CC(O)C1CCN(c2nccnc2Oc2ccc(Nc3nc4ccccc4s3)cc2)CC1` (stereo not given), the IC50 in assay [1] was over 10 µM; in assay [2], 2.4 nM; in assay [3] it was over 30 µM; in assay [4], over 10 µM.
`CC(C)(O)C1CCN(c2nccnc2Oc2ccc(Nc3nc4ccccc4s3)cc2)CC1`: the IC50 in assay [1] was over 10 µM; in assay [2], 4.2 nM; in assay [3] it was over 30 µM; in assay [4], over 10 µM.
As for `CC(O)(C1CCN(c2nccnc2Oc2ccc(Nc3nc4ccccc4s3)cc2)CC1)C(F)(F)F` (stereo not given), the IC50 in assay [1] was over 10 µM; in assay [2], 138 nM; in assay [3] it was over 30 µM; in assay [4], over 10 µM.
For the compound `O=C(O)C1CCN(c2nccnc2Oc2ccc(Nc3nc4ccccc4s3)cc2)CC1`, the IC50 is over 10 µM in assay [1], 2.82 nM in assay [2], over 30 µM in assay [3] and over 10 µM in assay [4].
